What is called half-life is how long it takes for the measured level to halve.

Molecules are shown by their SMILES.

Data set [1] in a line: Chloroform-acidic buffer partition coefficient, log K at pH 1.4. Format: physicochemical.
Data set [2] relates to Rattus norvegicus. The data set can be described thus: Antiinflammatory activity against carrageenan-induced paw edema in po dosed Wistar rat at dose equivalent to 2.5 mg/kg ketorolac after 2 hrs. It is filed as functional. The method in brief:
(§1)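 Wistar albino rats, 100–200 g, seven groups of three including control and standard. Initial right hind paw volume measured by plethysmometer before dosing. Oral dose in 1% CMC suspension, prodrugs equivalent to 2.5 mg/kg ketorolac. Anti-inflammatory activity reported as percentage at 2 and 6 h after administration.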
(In general: The carrageenan paw model is a standard test of acute inflammation.)

The nature of data set [3]: Solubility in 1.0N HCl. It is filed as physicochemical. The following applies: buffer.
Data set [4] is described as follows: Metabolic stability in human plasma assessed as half life at 10 mg by HPLC. Format: ADME, cell-free. The method in brief:
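10 mg in 2 mL acetonitrile added to 88 mL 80% human plasma (80:20 plasma:phosphate buffer pH 7.4) at 37 ± 0.5 °C. Samples taken at 10, 20, 30, 40, 50 and 60 min and chilled in freezing mixture to stop hydrolysis. Then vortexed 5 min, centrifuged, and supernatant run on C18 reversed-phase HPLC (acetonitrile:water 50:50), UV at 247 nm.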

Data set [5] can be described thus: Protein binding in plasma in pH 7.4 at 20 ug/ml by spectrophotometry. Format: ADME, cell-free. Particulars: read-out: PB (converted). The method in brief:
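Prodrug solution in PBS pH 7.4. Membrane washed with distilled water, then with pH 7.4 buffer, before use. Withdrawn samples diluted with 1 mL phosphate buffer and prodrug concentration measured spectrophotometrically.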

In data set [6] the test system is Rattus norvegicus. The data set can be described thus: Antiinflammatory activity against carrageenan-induced paw edema in po dosed Wistar rat at dose equivalent to 2.5 mg/kg ketorolac after 6 hrs. Format: functional. The method in brief:
as §1

Data set [7] can be described thus: Solubility in water. Format: physicochemical. The following applies: buffer.
Data set [8] can be described thus: Chloroform-PBS partition coefficient, log K at pH 7.4. It is filed as physicochemical.
Data set [9] deals with Rattus norvegicus. The data set can be described thus: Analgesic activity in po dosed Wistar rat […] assessed as reaction time for tail withdrawal at dose equivalent to 1.2 mg/kg of ketorolac after 30 mins by tail flick method. Format: functional. Put shortly: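 Wistar rats, 100–200 g, groups of three. Tail-flick test on a […] analgesiometer with a thermal stimulus. Current set so that more than 90% of rats flick within 5–9 s, and slow responders rejected. Dose equivalent to 1.2 mg/kg given orally in 1% sodium carboxymethylcellulose suspension. %Analgesia = [1 − […]]×100, from reaction times before (T₁) and after (T₂) dosing.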
Background: Hot-plate and tail-flick tests time the reaction to a heat stimulus.

A short description of data set [10]: Metabolic stability in stimulated intestinal fluid assessed as half life at 10 mg by HPLC. Format: ADME. The following applies: simulated intestinal fluid. The method in brief: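 10 mg in 2 mL acetonitrile added to 88 mL SIF (pH 7.4). Aliquots chilled in freezing mixture to arrest hydrolysis, vortexed 5 min and centrifuged 5 min. Supernatant analysed on C18 reversed-phase HPLC (acetonitrile:water 50:50), UV at 247 nm.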

For data set [11], the system named is Rattus norvegicus. The data set can be described thus: Antiinflammatory activity against carrageenan-induced paw edema in Wistar rat at 2.5 mg/kg, po after 6 hrs. Format: functional. The method in brief: as §1
A short description of data set [12]: Solubility in 0.1 N NaOH. Format: physicochemical.
Data set [13] concerns Rattus norvegicus. The data set can be described thus: Antiinflammatory activity against carrageenan-induced paw edema in Wistar rat at 2.5 mg/kg, po after 2 hrs. It is filed as functional. The method in brief:
as §1

In data set [14] the test system is Rattus norvegicus. The data set can be described thus: Gastrointestinal toxicity in Wistar rat assessed as ulcerogenic indicates at dose equivalent to 1.2 mg/kg of ketorolac orally administered for 5 days. It is filed as organism-based. Particulars: in vivo, po, 120 h. Also on record: dose 1.2 mg/kg, route oral. The method in brief:
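Male Wistar rats, 130–150 g, groups of three including control and standard. Suspended in 2% w/v acacia and given orally at dose equivalent to 1.2 mg/kg ketorolac daily for 5 days. Rats fasted after the last dose, then decapitated. Stomach opened and washed, and lesions larger than 0.5 mm counted visually under a 2× binocular magnifier.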

Setting [15] is: chloroform/acidic buffer, pH 1.4.

Take `CCOC(=O)CC(NC(=O)C1CCn2c(C(=O)c3ccccc3)ccc21)C(=O)OCC` (racemic): the K in [1] (setting [15]) was 330.12; in data set [8] (chloroform/PBS, pH 7.4) it was 18.26. Also, the Activity is reported as 44% in the data set with Rattus norvegicus [2], 57.72% in the data set with Rattus norvegicus [6] and 54% with Rattus norvegicus [9]. Also, the solubility entry in data set [3] and in [7] was “Insoluble” in each case. In addition, the values for the half-life in [4] and in data set [10] were 0.45 h and 2.13 h, respectively. The fraction unbound at 20 ug/ml in data set [5] is 0.55.
`CCOC(=O)CCC(NC(=O)C1CCn2c(C(=O)c3ccccc3)ccc21)C(=O)OCC` (racemic): the K in data set [1] (setting [15]) is reported as 319.5; in [8] (chloroform/PBS, pH 7.4) it was 18.08. The figures for the Activity in the data set on Rattus norvegicus [2], in the data set with Rattus norvegicus [6] and in the data set with Rattus norvegicus [9] were 44%, 49% and 54%, respectively. Further, the solubility entry in data set [3] and in data set [7] was “Insoluble” in each case. Moreover, the half-life is 0.45 h in data set [4] and 2.13 h in data set [10]. For the same molecule, the fraction unbound at 20 ug/ml in [5] is 0.55.
Regarding `CCOC(=O)C(C)NC(=O)C1CCn2c(C(=O)c3ccccc3)ccc21` (racemic), the K in data set [1] (setting [15]) came out at 256.73; in [8] (chloroform/PBS, pH 7.4) it was 15.61. Moreover, the Activity with Rattus norvegicus [2] was found to be 27%; with Rattus norvegicus [6], 43%; with Rattus norvegicus [9], 26%. Further, the solubility result in data set [3] and in [7] was “Insoluble” each time. Also, the half-life was 0.987 h in data set [4] and 2.67 h in [10]. In addition, in [5], the fraction unbound at 20 ug/ml is 0.811.
For the molecule `CCOC(=O)C(NC(=O)C1CCn2c(C(=O)c3ccccc3)ccc21)C(C)C` (racemic), the K amounted to 380.6 in data set [1] (setting [15]) and 20 in data set [8] (chloroform/PBS, pH 7.4). Also, the results for the Activity in the data set with Rattus norvegicus [2], in the data set with Rattus norvegicus [6] and in the data set on Rattus norvegicus [9] were 33%, 49% and 36%, respectively. Also, the solubility entry in data set [3] and in data set [7] was “Insoluble” throughout. In addition, the half-life in data set [4] is 0.65 h; in data set [10], 2.67 h. The fraction unbound at 20 ug/ml in [5] is 0.55.
As to `CCOC(=O)C(CC(C)C)NC(=O)C1CCn2c(C(=O)c3ccccc3)ccc21` (racemic), the K in [1] (setting [15]) is 640; in data set [8] (chloroform/PBS, pH 7.4), 23.09. Also, the Activity in the data set on Rattus norvegicus [2] came out at 27%; in the data set with Rattus norvegicus [6] it was 43%; with Rattus norvegicus [9] it was 26%. In addition, the solubility result in [3] and in [7] was “Insoluble” each time. Moreover, the half-life is 1.02 h in [4] and 2.67 h in data set [10]. In data set [5], the fraction unbound at 20 ug/ml is 0.55.
Turning to `CCOC(=O)C(NC(=O)C1CCn2c(C(=O)c3ccccc3)ccc21)C(C)CC` (racemic), the K is 656.8 in [1] (setting [15]) and 23.87 in data set [8] (chloroform/PBS, pH 7.4). Also, the figures for the Activity with Rattus norvegicus [2], in the data set on Rattus norvegicus [6] and with Rattus norvegicus [9] were 33%, 49% and 36%, respectively. Moreover, the solubility entry in data set [3] and in data set [7] was “Insoluble” in each case. Also, the half-life is 0.65 h in data set [4] and 2.13 h in data set [10]. Moreover, the fraction unbound at 20 ug/ml in data set [5] is 0.55.
Regarding `CCOC(=O)C(Cc1ccccc1)NC(=O)C1CCn2c(C(=O)c3ccccc3)ccc21` (racemic), the K is given as 504.05 in data set [1] (setting [15]) and 23.18 in [8] (chloroform/PBS, pH 7.4). The Activity in the data set with Rattus norvegicus [2] was determined as 44%; with Rattus norvegicus [6], 49%; in the data set with Rattus norvegicus [9] it was 54%. For the same molecule, the solubility result in data set [3] and in data set [7] was “Insoluble” in each case. Moreover, the figures for the half-life in [4] and in data set [10] were 0.45 h and 2.13 h, respectively. Further, the fraction unbound at 20 ug/ml in data set [5] was 0.55.
In the case of `CCOC(=O)CNC(=O)C1CCn2c(C(=O)c3ccccc3)ccc21` (racemic), the K in data set [1] (setting [15]) is given as 215.9; in data set [8] (chloroform/PBS, pH 7.4), 13.81. Also, the Activity turned out to be 33% with Rattus norvegicus [2], 49% in the data set with Rattus norvegicus [6] and 36% with Rattus norvegicus [9]. Also, the solubility result in data set [3] and in data set [7] was “Insoluble” throughout. Moreover, the results for the half-life in data set [4] and in [10] were 0.65 h and 2.13 h, respectively. In addition, in [5], the fraction unbound at 20 ug/ml was 0.55.
Consider `CCOC(=O)CCNC(=O)C1CCn2c(C(=O)c3ccccc3)ccc21` (racemic), for which the K is given as 250.25 in [1] (setting [15]) and 15.33 in data set [8] (chloroform/PBS, pH 7.4). For the same molecule, the figures for the Activity in the data set with Rattus norvegicus [2] and with Rattus norvegicus [6] were 33% and 49%, respectively. For the same molecule, the solubility result in data set [3] and in [7] was “Insoluble” each time. The half-life in data set [4] was 0.882 h; in data set [10], 2.67 h. Further, the fraction unbound at 20 ug/ml in [5] is 0.621.
Turning to `CCOC(=O)C(Cc1c[nH]c2ccccc12)NC(=O)C1CCn2c(C(=O)c3ccccc3)ccc21` (racemic), the K in [1] is 429.9; in [8] it was 21.42. The values for the Activity in the data set with Rattus norvegicus [2], in the data set with Rattus norvegicus [6] and with Rattus norvegicus [9] were 27%, 43% and 26%, respectively. Further, the solubility entry in data set [3] and in [7] was “Insoluble” in each case. Besides, the half-life is 0.825 h in data set [4] and 2.98 h in data set [10]. The fraction unbound at 20 ug/ml in data set [5] is 0.55.
`O=C(c1ccccc1)c1ccc2n1CCC2C(=O)O` (stereo unspecified) [KETOROLAC]: the K in data set [1] (setting [15]) is on record as 75.62; in [8] (chloroform/PBS, pH 7.4), 6.022. For the same molecule, the Activity is reported as 54.21% in the data set on Rattus norvegicus [11] and 64.24% in the data set on Rattus norvegicus [13]. Further, the results for the solubility entry in data set [3] and in data set [12] were “Insoluble” and “Soluble”, respectively. In addition, the UI with Rattus norvegicus [14] amounted to 23.2.

Values taken from ChEMBL document CHEMBL1154430, “Synthesis, characterization and pharmacological evaluation of amide prodrugs of ketorolac” (Eur J Med Chem, 2008).
